Screens (PubChem)
The list is not random: actives were taken first. Their share in the collection is about 1.1%.
GSH fluor = compound fluorescence on glutathione beads, profiling panel, artefact control, biophysical, 488/530 nm, flow cytometry | GSH beads flow cytometry, compound fluorescence 488/530 nm; hits give high values | fluorescence (KMESF) at 10 µM | 190,000 compounds, 0.25% hits; in the data active = fluorescence above about 89;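 also: glutathione beads carrying GST-tagged Bcl family fusion proteins plus one bare bead set; values are compound well signal with DMSO vehicle wells as background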
Arrestin-AP2 inh = inhibitors of beta-arrestin/AP2 binding, primary screen, biochemical, GPCR trafficking, flow cytometry; FITC-arrestin peptide / GST-AP2 beads; AP2 beta2 appendage carries R879A mutation; inhibition, % at 10 µM; 340,000 compounds, 0.31% hits; AID 504490, 2011; beta-arrestin 1 C-terminal peptide binding to AP2 beta2-adaptin appendage (human);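 active = inhibition above a set limit, near 3 SD of compounds lacking own fluorescence, cut at about 54% in these data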;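 also: plate controls were DMSO wells for no effect and 5 µM unlabelled arrestin peptide for full effect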
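System: GST-AP2 R879A glutathione beads | Also added: FITC-arrestin peptide, 50 nM | Times: 12 min plus 1 h, RT | Signal: Bead flow cytometry, FITC channel | Buffer or medium: PBS with 0.05% Tween 20 and 0.1% BSA | Read-out basis: Percent drop in bead-associated FITC signal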
Avidin bead fluor = green autofluorescence of compounds with avidin beads – biophysical, 488/530 nm, flow cytometry, artefact control, profiling panel; compound fluorescence 488/530 nm; hits give high values; fluorescence (KMESF) at 10 µM; 220,000 compounds, 0.38% hits; in the data active = fluorescence above about 47
DSG3 Ab inh = inhibitors of pemphigus antibody binding to DSG3, primary screen, biochemical, bead-based, flow cytometry, scFv-GFP. Desmoglein-3 (Homo sapiens), P32926. DSG3-coupled beads, scFv-anti-DSG3-GFP binding; hits give low values. binding (percent of control), % at 10 µM. AID 588358, 2011. 310,000 compounds, 0.48% hits;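 active = binding more than 3 SD below its plate's average and above zero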;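 also: hits lower antibody fragment binding to DSG3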
Arr-AP2 CP1 = inhibitors of arrestin peptide binding to AP2, confirmation, biochemical, cherry pick 1, flow cytometry beads. shares compounds with Arrestin-AP2 inh. 1,300 compounds, 2% hits. inhibition, % at 10 µM. GST-AP2 beads, FITC arrestin peptide binding; GST-fused beta2-adaptin appendage, R879A mutant;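 active = inhibition above a set limit, roughly 3 SD of non-fluorescent compound noise, cut at about 38% in these data; inactive = inhibition at or below that limit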;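 also: loss of bead fluorescence from 50 nM FITC arrestin peptide bound to appendage; 0% = negative control wells and 100% = excess unlabelled arrestin peptide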
Target sequence (P63010 whole entry, looked up, the tested form may be a part, one chain of several): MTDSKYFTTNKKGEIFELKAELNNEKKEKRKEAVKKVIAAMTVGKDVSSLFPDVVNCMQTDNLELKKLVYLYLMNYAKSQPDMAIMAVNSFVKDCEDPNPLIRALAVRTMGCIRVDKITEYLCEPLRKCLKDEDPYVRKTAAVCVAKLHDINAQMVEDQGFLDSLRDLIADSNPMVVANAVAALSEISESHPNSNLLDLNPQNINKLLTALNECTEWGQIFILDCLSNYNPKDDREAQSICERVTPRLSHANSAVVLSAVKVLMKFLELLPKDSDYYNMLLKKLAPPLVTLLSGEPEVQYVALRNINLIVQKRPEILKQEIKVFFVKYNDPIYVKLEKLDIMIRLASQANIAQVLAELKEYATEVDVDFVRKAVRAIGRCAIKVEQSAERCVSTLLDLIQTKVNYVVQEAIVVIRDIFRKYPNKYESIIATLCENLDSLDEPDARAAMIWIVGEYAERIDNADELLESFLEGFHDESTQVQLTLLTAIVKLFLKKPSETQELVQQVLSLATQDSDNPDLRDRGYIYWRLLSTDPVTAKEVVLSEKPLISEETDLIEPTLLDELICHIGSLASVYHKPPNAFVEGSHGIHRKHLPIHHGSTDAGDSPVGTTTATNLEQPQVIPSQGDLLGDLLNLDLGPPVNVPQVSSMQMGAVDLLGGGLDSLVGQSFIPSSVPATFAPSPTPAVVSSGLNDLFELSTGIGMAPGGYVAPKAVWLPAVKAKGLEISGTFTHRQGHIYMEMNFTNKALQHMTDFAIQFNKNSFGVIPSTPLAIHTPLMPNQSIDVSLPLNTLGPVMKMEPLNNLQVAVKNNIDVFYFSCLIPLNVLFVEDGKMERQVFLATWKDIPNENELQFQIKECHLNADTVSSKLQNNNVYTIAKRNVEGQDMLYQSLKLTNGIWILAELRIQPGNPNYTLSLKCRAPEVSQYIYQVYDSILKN
GST-FITC bead = GST-fluorescein capture on glutathione beads, confirmation, artefact control for arrestin-AP2 inhibitor project, biochemical, cherry pick 1, flow cytometry; 1,300 compounds, 2% hits; inhibition, % at 10 µM; shares compounds with Arrestin-AP2 inh; GST-fluorescein binding to GSH beads, fluorescence, counter-screen; AID 588338, 2011;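 active = inhibition above 50%, about 3 SD of the inhibition seen with non-fluorescent compounds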;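 also: fluorescein maleimide labelled GST captured on 4 micron glutathione beads; higher means more loss of bead fluorescence from quenching or blocked binding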
Starred values were filed as active, the others as inactive; nt = not tested or not shown.

SMILES | GSH fluor | Arrestin-AP2 inh | Avidin bead fluor | DSG3 Ab inh | Arr-AP2 CP1 | GST-FITC bead
N#Cc1cc(C(=O)c2ccccc2OCC(=O)Nc2ccccc2)cn(C2CCCCC2)c1=O | 10 | 108* | 9 | 82 | 72* | 191*
COc1ccc(OC)c(NC(=O)Nc2cnccn2)c1 | nt | 56* | nt | 122 | 7 | 4
Cc1ccccc1OCC(O)COc1ccccc1C | nt | -8 | nt | 115 | nt | nt
CCc1nc2c(sc3nc4c(cc32)COC(C)(C)C4)c(=O)n1Cc1ccco1 | 18 | 4 | 65* | nt | nt | nt
CCN(CC)C(=O)CSc1nnc2nnc3cc(Cl)ccc3n12 | nt | -9 | 10 | 109 | nt | nt
COc1cccc(NC(=O)COc2coc(CN3CCc4ccccc4C3)cc2=O)c1 | nt | 59* | nt | 102 | 20 | -1
COC1c2ccccc2C(=O)N1Cc1ccc(F)cc1 (stereo not given) | nt | 61* | nt | 104 | 8 | -10
O=C(CSc1nc(O)cc(=O)n1C1CCCC1)Nc1cccc(Cl)c1Cl | 26 | 1 | 12 | 104 | nt | nt
O=C1C2C3C=CC(c4ccccc4)(C2C(=O)N1c1cccc(Cl)c1)C1C(=O)N(c2cccc(Cl)c2)C(=O)C31 (stereo not given) | 10 | 61* | 13 | 100 | 5 | -8
NC(=O)CSc1nc2c(c(=O)n1-c1ccccc1)C1(CCCCC1)Cc1ccccc1-2 | 12 | 63* | 1 | 99 | -10 | -6
CCCNc1nc(NCC)nc(OC)n1 | 24 | 64* | 17 | 102 | 13 | -6
CC(=O)C1=C(O)CC(c2ccccc2)CC1=NCCc1c(C)[nH]c2ccccc12 (stereo not given) | 16 | 4 | 5 | 102 | nt | nt
CCOC(=O)C1=C(O)/C(=C/c2ccc(-c3ccccc3C(=O)O)o2)SC1=Nc1ccc(OC)cc1 | 17 | 34 | 11 | 102 | nt | nt
Nc1nc(-c2ccccc2)nc2sc3c(c12)CCCC3 | 3 | 65* | 14 | 101 | 21 | -3
CN(C)S(=O)(=O)c1ccc(N2CCCC2)c(C(=O)NNC(=O)c2ccccc2)c1 | nt | 64* | nt | 96 | 0 | 4
NC(=O)c1ccsc1NC(=O)CSc1nnc(Nc2ccccc2)s1 | 15 | 3 | 7 | 99 | nt | nt
O=C(NC(c1ccccc1)c1ccccc1)c1ccc(S(=O)(=O)C(F)F)cc1 | 16 | 2 | 58* | 98 | nt | nt
O=C(Nc1cccc(C(F)(F)F)c1)c1cc(S(=O)(=O)N2CCCCC2)ccc1N1CCOCC1 | 18 | -1 | 20 | 92 | nt | nt
CC(=O)Nc1cccc(NC(=O)C2CC(=O)N(C3CCCCC3)C2)c1 (stereo not given) | nt | 61* | nt | 108 | 9 | -6
O=C(/C=C/c1cccc([N+](=O)[O-])c1)N1CCOCC1 | 10 | -3 | 15 | 105 | nt | nt
COc1cccc(-n2nc3c(=S)[nH]nc(C)c3c2C)c1 | 17 | 85* | 10 | 121 | 17 | -4
CCc1ccc(C(=O)C(C)OC(=O)Cc2n[nH]c(=O)c3ccccc23)cc1 (stereo not given) | nt | 8 | nt | 104 | nt | nt
Cn1c(=O)n(C)c2cc(N3CCCCC3)c(NC(=O)c3cccc(Cl)c3)cc21 | nt | 7 | nt | 217 | -6 | -4
O=C(CNC(=O)c1ccc(Cl)cc1Cl)OCC(=O)N1CCCC1=O | nt | 6 | nt | 102 | nt | nt
CCOc1ccccc1C(=O)NCC(=O)N(C)Cc1cccnc1 | nt | 0 | nt | 91 | nt | nt
SMILES | GSH fluor | Arrestin-AP2 inh | Avidin bead fluor | DSG3 Ab inh | Arr-AP2 CP1 | GST-FITC bead
Cc1cc(C(=O)Nn2cnc3ccccc3c2=O)ccc1[N+](=O)[O-] | 11 | 54* | 6 | 98 | 2 | 3
Cc1ccc(N2C(SCC(=O)O)=NC(=Nc3cccc(C)c3)C23CCCC3)cc1 | 14 | -2 | 9 | 98 | nt | nt
CCOc1ccccc1NC(=O)Cn1c(=O)c2ccccc2n(CC)c1=O | 14 | 5 | 6 | 97 | 7 | -6
COc1cc(CN(C)c2ncnc3sccc23)ccc1OC(F)F | nt | 4 | nt | 35* | nt | nt
Cc1ccc(C(=O)OCC(=O)N2CCCC2)cc1 | nt | 64* | nt | 106 | 7 | -1
Cc1ccc(CN2CCN(/N=C/c3cc(Br)cc(Br)c3O)CC2)cc1 | 21 | 3 | 7 | nt | nt | nt
CSCCC(NS(=O)(=O)c1ccccc1F)C(=O)NCC(C)(C)N1CCOCC1 (stereo not given) | nt | 56* | nt | 101 | 4 | 1
CCOc1ccc(/C=N/NC(=O)Cc2csc(Nc3cccc(C(F)(F)F)c3)n2)cc1 | 8 | 86* | 9 | 102 | 9 | 2
O=[N+]([O-])c1cc(S(=O)(=O)N2CCCC2)ccc1N/N=C/c1cccnc1 | 8 | 70* | 7 | 101 | 17 | 28
Cc1ccc2c(CSc3nnc(C4CC4)n3N)cc(=O)oc2c1C | 13 | 8 | 43 | 96 | nt | nt
O=C(CCNC(=O)c1ccc([N+](=O)[O-])cc1)NCCC1=CCCCC1 | nt | -1 | nt | 103 | nt | nt
COc1ccc(NS(=O)(=O)c2cccc(C(=O)NCC(c3ccco3)N3CCCCC3)c2)cc1 (stereo not given) | nt | 59* | nt | 105 | 27 | -4
CCOC(=O)C1=C(COC(=O)CCC(=O)c2ccc(C)cc2)NC(=O)NC1C (stereo not given) | nt | -1 | nt | nt | -4 | -13
CCN(CC)c1ccc(NS(=O)(=O)c2ccc(-c3ccc(=O)[nH]n3)o2)c(C)c1 | nt | 57* | nt | 122 | 2 | 6
COc1ccccc1-c1nc(COc2ccc(Cl)cc2Cl)no1 | nt | 9 | 3 | nt | nt | nt
Cc1ccc(SCC(=O)OCC(=O)NCCNC(=O)COC(=O)CSc2ccc(C)c(C)c2)cc1C | nt | 68* | nt | 100 | -4 | -2
CCCN(CCC)S(=O)(=O)c1ccc(NS(C)(=O)=O)cc1 | 48 | 16 | 15 | 97 | nt | nt
COc1ccc2nc(-c3ccccc3)cc(C(=O)OCC(=O)N3CC(C)OC(C)C3)c2c1 (stereo not given) | nt | 54* | nt | nt | 3 | -2
CC(C)CN1CC(C)C(=O)N(c2ccccc2)C1=O (stereo not given) | nt | 24 | nt | 109 | nt | nt
CN(C)S(=O)(=O)c1ccc2c(c1)C(=NNC(N)=O)c1cc(S(=O)(=O)N(C)C)ccc1-2 | nt | 3 | nt | 86 | nt | nt
Cc1cccc2sc(NC(=O)C3CCCO3)nc12 (stereo not given) | 25 | -1 | 33 | 101 | nt | nt
COc1cc(CC2C(=O)OCC2C(=O)c2ccc3c(c2)OCO3)cc(OC)c1OC (stereo not given) | nt | 7 | nt | nt | nt | nt
Cc1csc(=O)n1CC(=O)OCC(=O)Nc1ccccc1C(C)C | nt | -8 | nt | 113 | nt | nt
